How the values were obtained:
Format in all cases: functional
[1] = system: NCI-H23; test: Growth inhibition of human NCI-H23 cells assessed as cell growth at 10 '-7 M after 48 hrs by sulforhodamine B assay; details: NCI-H23, 48 h, read-out: Activity
[2] = system: OVCAR-8; test: Growth inhibition of human OVCAR8 cells assessed as cell growth at 10 '-4 M after 48 hrs by sulforhodamine B assay; details: OVCAR-8, 48 h, read-out: Activity
[3] = system: U-251; test: Growth inhibition of human U251 cells assessed as growth inhibition at 10 uM after 48 hrs by sulforhodamine B assay; details: U-251, 48 h, read-out: GI
[4] = system: SNB-19; test: Growth inhibition of human SNB19 cells after 48 hrs by sulforhodamine B assay; details: SNB-19, 48 h
[5] = system: UACC-62; test: Growth inhibition of human UACC62 cells after 48 hrs by sulforhodamine B assay; details: UACC-62, 48 h
[6] = system: HCT-116; test: Growth inhibition of human HCT116 cells assessed as cell growth at 10 '-6 M after 48 hrs by sulforhodamine B assay; details: HCT-116, 48 h, read-out: Activity
[7] = system: SNB-75; test: Growth inhibition of human SNB75 cells assessed as cell growth at 10 '-6 M after 48 hrs by sulforhodamine B assay; details: SNB-75, 48 h, read-out: Activity
[8] = Growth inhibition of human NCI-ADR-RES cells assessed as cell growth at 10 '-8 M after 48 hrs by sulforhodamine B assay; details: read-out: Activity
[9] = system: K562; test: Growth inhibition of human K562 cells assessed as cell growth at 10 '-6 M after 48 hrs by sulforhodamine B assay; details: K562, 48 h, read-out: Activity
[10] = system: TK-10; test: Growth inhibition of human TK10 cells assessed as cell growth at 10 '-8 M after 48 hrs by sulforhodamine B assay; details: TK-10, 48 h, read-out: Activity
[11] = system: K562; test: Growth inhibition of human K562 cells assessed as cell growth at 10 '-5 M after 48 hrs by sulforhodamine B assay; details: K562, 48 h, read-out: Activity
[12] = Growth inhibition of human Hs 578T cells assessed as growth inhibition at 10 uM after 48 hrs by sulforhodamine B assay; details: read-out: GI
[13] = system: A549; test: Growth inhibition of human A549 cells assessed as cell growth at 10 '-6 M after 48 hrs by sulforhodamine B assay; details: A549, 48 h, read-out: Activity
In short: (§1)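 Percent growth at each of the five concentrations of the 48 h continuous-exposure NCI SRB screen. Drug stocks were in DMSO at 400× the top final concentration and diluted in medium with gentamicin. Growth was calculated as [(Ti-Tz)/(C-Tz)]×100 when Ti ≥ Tz, or [(Ti-Tz)/Tz]×100 when Ti < Tz. Tz plates were fixed at drug addition; untreated wells served as control. Absorbance was read at 515 nm.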

[14] = system: T47D; test: Growth inhibition of human T47D cells assessed as growth inhibition at 10 uM after 48 hrs by sulforhodamine B assay; details: read-out: GI
[15] = system: NCI-H460; test: Growth inhibition of human NCI-H460 cells after 48 hrs by sulforhodamine B assay; details: NCI-H460, 48 h
[16] = system: OVCAR-4; test: Growth inhibition of human OVCAR4 cells assessed as cell growth at 10 '-6 M after 48 hrs by sulforhodamine B assay; details: OVCAR-4, 48 h, read-out: Activity
[17] = system: A498; test: Growth inhibition of human A498 cells assessed as cell growth at 10 '-4 M after 48 hrs by sulforhodamine B assay; details: A498, 48 h, read-out: Activity; in short: as §1
[18] = system: SF-295; test: Growth inhibition of human SF295 cells assessed as cell growth at 10 '-7 M after 48 hrs by sulforhodamine B assay; details: SF-295, 48 h, read-out: Activity
[19] = system: M14; test: Growth inhibition of human M14 cells assessed as cell growth at 10 '-5 M after 48 hrs by sulforhodamine B assay; details: M14, 48 h, read-out: Activity
[20] = system: RXF 393; test: Growth inhibition of human RXF393 cells assessed as growth inhibition at 10 uM after 48 hrs by sulforhodamine B assay; details: RXF 393, 48 h, read-out: GI
[21] = system: SR; test: Growth inhibition of human SR cells after 48 hrs by sulforhodamine B assay
[22] = system: LOX IMVI; test: Growth inhibition of human LOXIMVI cells assessed as cell growth at 10 '-6 M after 48 hrs by sulforhodamine B assay; details: read-out: Activity
[23] = system: CAKI-1; test: Growth inhibition of human CAKI-1 cells assessed as cell growth at 10 '-8 M after 48 hrs by sulforhodamine B assay; details: CAKI-1, 48 h, read-out: Activity; in short: as §1
[24] = system: UACC-257; test: Growth inhibition of human UACC257 cells assessed as cell growth at 10 '-5 M after 48 hrs by sulforhodamine B assay; details: UACC-257, 48 h, read-out: Activity
[25] = system: NCI-H23; test: Growth inhibition of human NCI-H23 cells assessed as cell growth at 10 '-4 M after 48 hrs by sulforhodamine B assay; details: NCI-H23, 48 h, read-out: Activity
[26] = system: U-251; test: Growth inhibition of human U251 cells assessed as cell growth at 10 '-6 M after 48 hrs by sulforhodamine B assay; details: U-251, 48 h, read-out: Activity
[27] = system: MDA-MB-231; test: Growth inhibition of human MDA-MB-231 cells after 48 hrs by sulforhodamine B assay; details: MDA-MB-231, 48 h
In short: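 NCI 60-cell-line five-dose screen. Cells were plated at 5,000–40,000/well by doubling time and grown 24 h at 37 °C, 5% CO2. Time-zero plates were TCA-fixed. Drug from DMSO stock was tested at 0.01, 0.1, 1, 10 and 100 µM final for 48 h continuous exposure. Read-out was SRB at 515 nm. GI50 is the concentration giving 50% reduction in net protein increase versus untreated control.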

[28] = system: CAKI-1; test: Growth inhibition of human CAKI-1 cells assessed as cell growth at 10 '-4 M after 48 hrs by sulforhodamine B assay; details: CAKI-1, 48 h, read-out: Activity; in short: as §1
[29] = system: SK-MEL-28; test: Growth inhibition of human SK-MEL-28 cells assessed as cell growth at 10 '-8 M after 48 hrs by sulforhodamine B assay; details: SK-MEL-28, 48 h, read-out: Activity
[30] = system: KM12; test: Growth inhibition of human KM12 cells assessed as cell growth at 10 '-7 M after 48 hrs by sulforhodamine B assay; details: KM12, 48 h, read-out: Activity
[31] = system: SR; test: Growth inhibition of human SR cells assessed as cell growth at 10 '-5 M after 48 hrs by sulforhodamine B assay; details: read-out: Activity
[32] = system: OVCAR-8; test: Growth inhibition of human OVCAR8 cells assessed as cell growth at 10 '-7 M after 48 hrs by sulforhodamine B assay; details: OVCAR-8, 48 h, read-out: Activity
[33] = read-out: LD50 (the source's name)

Structure (SMILES): Cc1cc(=O)oc2cc(OCCn3c(C)nn(-c4ccc(Cl)cc4)c3=O)ccc12
- growth at 0.1 µM [1]: 91%
- growth at 100 µM [2]: 24%
- inhibition of growth at 10 µM [3]: 68.6%
- GI50 [4]: 5370 nM
- TGI [4]: > 1000 nM
- CC50 [4, 33]: > 1000 nM
- GI50 [5]: 1990 nM
- TGI [5]: > 1000 nM
- CC50 [5, 33]: > 1000 nM
- growth at 1 µM [6]: 86%
- growth at 1 µM [7]: 74%
- growth at 0.01 µM [8]: 102%
- growth at 1 µM [9]: 53%
- growth at 0.01 µM [10]: 94%
- growth at 10 µM [11]: 23%
- inhibition of growth at 10 µM [12]: 65.2%
- growth at 1 µM [13]: 96%
- inhibition of growth at 10 µM [14]: 52.6%
- GI50 [15]: 2800 nM
- TGI [15]: > 1000 nM
- CC50 [15, 33]: > 1000 nM
- growth at 1 µM [16]: 88%
- growth at 100 µM [17]: -8%
- growth at 0.1 µM [18]: 85%
- growth at 10 µM [19]: 22%
- inhibition of growth at 10 µM [20]: 62.6%
- GI50 [21]: 4970 nM
- TGI [21]: 6670 nM
- CC50 [21, 33]: > 1000 nM
- growth at 1 µM [22]: 74%
- growth at 0.01 µM [23]: 97%
- growth at 10 µM [24]: 40%
- growth at 100 µM [25]: 19%
- growth at 1 µM [26]: 87%
- GI50 [27]: 4530 nM
- TGI [27]: > 1000 nM
- CC50 [27, 33]: > 1000 nM
- growth at 100 µM [28]: 52%
- growth at 0.01 µM [29]: 105%
- growth at 0.1 µM [30]: 105%
- growth at 10 µM [31]: -6%
- growth at 0.1 µM [32]: 98%
